TDP2 inh – human TDP2 enzyme inhibitors, primary screen, biochemical, epi absorbance, recombinant enzyme; 0.34% of 370,000 active; Tyrosyl-DNA phosphodiesterase 2 (Homo sapiens), O95551; AID 720702, 2013; T5PNP hydrolysis, p-nitrophenol absorbance 415 nm; inhibition, % at 12.8 µM;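 active means inhibition above the mean of all tested compounds plus 3 SD, set per campaign, cut at about 25% in these data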;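 further: 0% = DMSO with enzyme and 100% = buffer with substrate but no TDP2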
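Material: recombinant human TDP2; quantity: TDP2 enzyme at 120 nM final; medium: Tris-HCl pH 7.5 with MgCl2; compound: single concentration, 12.8 µM nominal, with 1% DMSO; incubation: 2 h enzyme incubation at 37 °C; signal: epi absorbance; measure: percent inhibition; benchmarks: high control without enzyme, low control DMSO plus TDP2; repeats: singlicate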
GSTO1 inh – inhibitors of recombinant GSTO1, primary screen, counter-screen for RBBP9 inhibitor project, biochemical, fluorescence polarization; Glutathione S-transferase omega-1 (Homo sapiens), P78417; 1.1% of 300,000 active; activity-based probe fluorescence polarization; AID 1974, 2009; inhibition, % at 5.96 µM;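 active means inhibition above the campaign mean inhibition plus 3 SD, cut at about 35% in these data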;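 further: 0% = GSTO1-1 with DMSO and 100% = wells lacking GSTO1-1 enzyme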
Target sequence (P78417 whole entry, looked up): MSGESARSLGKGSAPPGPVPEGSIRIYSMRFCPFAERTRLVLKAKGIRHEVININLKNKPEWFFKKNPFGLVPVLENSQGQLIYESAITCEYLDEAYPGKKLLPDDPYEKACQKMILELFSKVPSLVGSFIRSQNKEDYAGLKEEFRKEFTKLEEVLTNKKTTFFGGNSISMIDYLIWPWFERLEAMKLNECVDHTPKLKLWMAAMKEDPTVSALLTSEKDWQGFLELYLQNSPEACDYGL
SIAE primary – human SIAE inhibitors, primary screen, biochemical, fluorescence polarization, FP-Rh probe, 1536-well HTS; SIAE FP-Rh probe binding; AID 1053197, 2014; 0.69% of 370,000 active; Sialate O-acetylesterase (Homo sapiens), Q9HAT2; inhibition, % at 9.66 µM;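 active means inhibition above a cutoff: mean of compounds within the control limits plus 3 SD of those, cut at about 17% in these data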;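 further: 0% = plate median of compound wells and 100% = probe without SIAE protein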
Target sequence (Q9HAT2 whole entry, looked up): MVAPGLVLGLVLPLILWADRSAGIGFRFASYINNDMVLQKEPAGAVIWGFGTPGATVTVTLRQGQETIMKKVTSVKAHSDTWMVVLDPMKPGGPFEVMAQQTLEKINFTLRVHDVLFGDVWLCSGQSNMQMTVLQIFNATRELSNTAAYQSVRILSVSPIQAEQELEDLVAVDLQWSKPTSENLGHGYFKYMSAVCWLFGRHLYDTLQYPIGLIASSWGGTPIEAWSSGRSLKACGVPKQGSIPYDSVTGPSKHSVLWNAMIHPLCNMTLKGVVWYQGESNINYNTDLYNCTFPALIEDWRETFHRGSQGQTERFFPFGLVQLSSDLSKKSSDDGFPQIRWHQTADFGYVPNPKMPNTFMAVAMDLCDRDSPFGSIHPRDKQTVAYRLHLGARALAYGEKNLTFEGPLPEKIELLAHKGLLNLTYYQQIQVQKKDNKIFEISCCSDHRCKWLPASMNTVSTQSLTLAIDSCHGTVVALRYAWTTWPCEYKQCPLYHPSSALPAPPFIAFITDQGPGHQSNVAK
Apaf1 inhib – inhibitors of human Apaf-1 apoptosome, primary screen, biochemical, DEVD-Rh110 fluorescence, uHTS; Apoptotic protease-activating factor 1 (Homo sapiens), O14727; reconstituted apoptosome caspase-3 activity; 0.71% of 330,000 active; AID 489030, 2010; inhibition, % at 20 µM; active means inhibition of at least 40% at 20 µM;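 further: plate controls were DMSO wells for no effect and DEVD-CHO caspase inhibitor wells for full effect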
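Assay system: Apoptosome proteins | Medium: pH 7.5 Hepes buffer with CHAPS, BSA, DTT | Also added: Cytochrome c and DEVD-Rh110 substrate | Times: 30 min plus 50 min, RT | Detection: Rhodamine 110 fluorescence at Ex 480/Em 540 nm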
TCR CD3 inh – inhibitors of human TCR-CD3 interaction, primary screen, biochemical, fluorescence, TAMRA-labeled TCR probe. 0.37% of 360,000 active. inhibition, % at 9.4 µM. AID 651800, 2012;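 further: recombinant mutant TCR 2C K166C tagged with TAMRA read by polarization; 0% = receptor in buffer alone and 100% = receptor with positive control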
PAD4 inh – human PAD4 inhibitors, primary screen, biochemical, fluorescence polarization, 1536-well format; recombinant PAD4, RCA probe fluorescence polarization; inhibition, % at 6.36 µM; 0.41% of 330,000 active;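 active means percent inhibition above a cutoff equal to the mean of all tested compounds plus 3 SD, cut at about 15% in these data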;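 further: 0% = PAD4 with RCA probe and DMSO and 100% = probe without PAD4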
GSTO1 inh conf – GSTO1 inhibitor hit confirmation, counter-screen for RBBP9 inhibitor project, biochemical, fluorescence polarization, triplicate; recombinant GSTO1, probe fluorescence polarization; shares compounds with GSTO1 inh; 54% of 2,400 active; inhibition, % at 5.96 µM;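 active means inhibition above the primary screen's cutoff, its mean inhibition plus 3 SD, cut at about 35% in these data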;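 further: loss of polarization as inhibitors block binding of rhodamine sulfonate ester activity probe; 0% = GSTO1 with DMSO and 100% = wells lacking GSTO1 enzyme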
PAD4 confirm – human PAD4 inhibitors, confirmation, biochemical, fluorescence polarization | recombinant PAD4, RCA probe fluorescence polarization | inhibition, % at 6.36 µM | shares compounds with PAD4 inh | 28% of 1,200 active;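 active means mean inhibition across replicates above the hit cutoff set by the earlier primary screen, cut at about 15% in these data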;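 further: inhibitors block active-site labeling by the probe so polarization falls; 0% = PAD4 with probe and DMSO and 100% = probe without PAD4 enzyme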
Apaf-1 inh conf – Apaf-1 inhibitors, single-dose retest, confirmation, biochemical, fluorescence, DEVD-Rh110, 20 µM | shares compounds with Apaf1 inhib | reconstituted apoptosome, caspase-3 DEVD-Rh110 fluorescence | AID 504614, 2011 | 25% of 1,800 active | inhibition, % at 20 µM;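 active means mean inhibition of at least 40% at 20 µM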;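 further: plate controls were DMSO wells for no effect and DEVD-CHO caspase inhibitor control wells for full effect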
Rh110 quench – Rh110 fluorescence interference by putative Apaf-1 inhibitors, confirmation, artefact control for Apaf-1 inhibitor project, biochemical, 20 µM; shares compounds with Apaf1 inhib; quenched caspase reaction; activation (fluorescence interference), % at 20 µM; 1,800 tested, under 10 active; AID 504615, 2011;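 active means signal rise of 40% or more at 20 µM, treated as a fluorescence artifact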
Fluor interf inh – fluorescence interference of Apaf-1 inhibitor hits, dose response, artefact control for Apaf-1 inhibitor project; fluorescence interference counterscreen, Apaf-1 assay format; 460 tested, under 10 active; shares compounds with Apaf1 inhib; AID 588538, 2011; IC50, µM; call rule not given here
BSA probe FL – compounds interfering with TAMRA-BSA probe, counter-screen for TCR-CD3 interaction inhibitor project, biochemical, fluorescence, TAMRA-labeled BSA. shares compounds with TCR CD3 inh. inhibition, % at 9.4 µM. TAMRA-labeled BSA probe fluorescence counterscreen. 10% of 1,200 active. AID 652035, 2013; in the data active means inhibition above about 23%;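 further: 0% = buffer low control and 100% = reference high control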
TCR-CD3 conf – TCR-CD3 interaction inhibitors, retest, confirmation, biochemical, fluorescence, TAMRA-labeled TCR probe; shares compounds with TCR CD3 inh; TAMRA-labeled TCR probe fluorescence binding assay; inhibition, % at 9.4 µM; 48% of 1,200 active; AID 652036, 2013
TDP2 confirm – human TDP2 enzyme inhibitors, retest, confirmation, biochemical, epi absorbance, recombinant enzyme. inhibition, % at 12.8 µM. 22% of 1,100 active. shares compounds with TDP2 inh. absorbance read-out. AID 743263, 2014; in the data active means inhibition above about 25%;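 further: 0% = vehicle with enzyme and 100% = no enzyme buffer only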
Active calls of the source: *; . = no result given. Compounds with a hit are over-represented: about 2.4% of the library has one in this group of screens. Unless noted, no stated cut-off is given here; in the data, active means inhibition above about 19%; inactive means the rest.

SMILES	TDP2 inh	GSTO1 inh	SIAE primary	Apaf1 inhib	TCR CD3 inh	PAD4 inh	GSTO1 inh conf	Apaf-1 inh conf	Rh110 quench	others
COC(=O)C1=C(c2ccc(C(C)=O)cc2)C[C@@H]2CC[C@H]1N2C(=O)NCc1ccc(C(F)(F)F)cc1	.	.	.	11.4	.	-2.9	.	.	.
O=P(O)(Oc1ccccc1)c1ccccc1	2.8	.	-1.2	.	5.7	.	.	.	.
COCCCNC(=O)c1c(NC(=O)c2ccccc2)n(Cc2ccccc2)c2nc3ccccc3nc12	-3.6	15.8	-9.0	33.0	-3.8	-3.2	.	.	.
COC(=O)c1nc(-c2ccc3c(n2)C(=O)C(N)=C(OC)C3=O)c(N)c(-c2ccc(OC)c(OC)c2O)c1C	5.7	78.7*	-23.6	88.8*	4.8	-8.9	88.1*	99.6*	2.7	Fluor interf inh=>100
Nc1c(C(=O)NCCCc2ccccc2)c2nc3ccccc3nc2n1Cc1cccs1	59.9*	57.7*	3.8	83.8*	-6.6	-13.2	-0.7	35.0	9.9	TDP2 confirm=2.2
O=c1c2ccccc2nc(SCC2CCCCO2)n1-c1ccccc1 (stereo unspecified)	-5.5	2.9	3.3	10.3	7.9	-2.7	.	.	.
COc1ccc(CCNC(=O)c2c(N)n(CCN3CCOCC3)c3nc4ccccc4nc23)cc1OC	11.2	-2.4	0.9	3.4	3.2	-4.7	.	.	.
CCCCCn1c(=O)c(C(=O)NCCc2ccccc2)c(O)c2ccccc21	10.4	3.5	-3.2	10.0	1.6	-2.1	.	.	.
COc1ccc(C(CN(C)C)C2(O)CCCCC2)cc1 (stereo unspecified)	-1.5	8.9	-7.2	8.1	4.0	1.0	.	.	.
CCCCn1c(NC(=O)c2ccco2)c(C(=O)OCC)c2nc3ccccc3nc21	79.3*	87.3*	-4.5	82.6*	-4.6	55.0*	86.8*	79.8*	1.3	PAD4 confirm=13.7;Fluor interf inh=>100;TDP2 confirm=76.5*
Nc1cc2nc3ccccc3nc2cc1N	11.6	56.4*	6.9	62.4*	10.1	-3.5	41.0*	51.5*	-9.4	Fluor interf inh=>100
O=C(c1ccc2nc(-c3ccco3)c(-c3ccco3)nc2c1)N1CCC2(CC1)OCCO2	.	90.3*	.	56.4*	.	38.1*	15.6	31.8	2.5	PAD4 confirm=-4.6
Nc1c(C(=O)NCc2ccco2)c2nc3ccccc3nc2n1Cc1ccc(F)cc1	9.5	71.1*	-13.1	89.3*	-4.0	-5.1	1.8	25.2	11.5
CC(C)CCn1c(N)c(C(=O)OCC2CCCO2)c2nc3ccccc3nc21 (stereo unspecified)	3.9	88.0*	1.1	41.3*	-8.1	72.3*	6.1	18.0	0.5	PAD4 confirm=-21.2
CN(C)[C@@H]1C(=O)C(C(N)=O)=C(O)[C@@]2(O)C(=O)C3=C(O)c4c(O)cccc4[C@@](C)(O)[C@H]3[C@H](O)[C@@H]12	12.3	61.5*	9.7	3.1	45.5*	-4.1	69.2*	.	.	BSA probe FL=5.8;TCR-CD3 conf=27.4*
COCCCn1c(N)c(C(=O)NCCC(C)C)c2nc3ccccc3nc21	40.8*	38.9*	-2.7	90.6*	1.3	-10.3	64.1*	52.1*	6.5	Fluor interf inh=>100;TDP2 confirm=0.5
CN1CCC2(CC1)N=C(c1ccc(F)cc1)C(=S)N2	-7.3	7.6	-3.1	3.5	3.7	1.1	.	.	.
CCCCn1c(N)c(C(=O)NCc2cccs2)c2nc3ccccc3nc21	12.4	60.6*	4.3	85.0*	6.8	2.2	82.5*	24.1	8.9
CCCCOCCCn1c(N)c(C(=O)OCCOC)c2nc3ccccc3nc21	-1.2	37.8*	-8.7	65.9*	0.3	-11.5	35.4*	1.6	11.6
CCCCn1c(N)c(C(=O)OCCOC)c2nc3ccccc3nc21	7.1	16.8	6.4	24.3	6.5	-5.0	.	.	.
CCOc1ccccc1-n1c(O)c(C=Nc2ccc(N(CC)CC)cc2)c(=O)[nH]c1=O	4.7	54.1*	11.3	25.1	23.6*	37.6*	5.3	.	.	PAD4 confirm=3.0;BSA probe FL=2.0;TCR-CD3 conf=0.7
CCOc1cc2c(cc1OCC)-n1cccc1C(c1cc(C)c(OC)cc1C)NC2 (stereo unspecified)	-2.7	-4.2	0.2	11.9	5.5	1.0	.	.	.
CCCCCn1c(N)c(C(=O)NCc2cccs2)c2nc3ccccc3nc21	-10.3	60.1*	-5.3	69.8*	0.2	65.0*	5.3	40.6*	7.7	PAD4 confirm=-12.3;Fluor interf inh=>100
CCOC(=O)c1c(NC(=O)c2c(N)n(CCCOC)c3nc4ccccc4nc23)sc2c1CCCC2	4.2	-6.5	-1.6	-9.6	5.0	-5.0	.	.	.
CCN(CC)c1ccc(N=Cc2c(O)n(-c3ccccc3C)c(=O)[nH]c2=O)cc1	7.4	27.9	12.4	17.0	17.7	11.3	.	.	.

From PubChem BioAssay
